# Laboratory results as given in ChEMBL document CHEMBL4680121, “Development of (4-methoxyphenyl)-1H-tetrazol-5-amine regioisomers as a new class of selective antitubercular agents” (Eur J Med Chem, 2020).
# Legend:
# [1] = test system: Mycobacterium tuberculosis; experiment: Antitubercular activity against Mycobacterium tuberculosis Spec.192 assessed as inhibition of microbial growth by classical test tube method; format: functional
# Summary of the method: (§1)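 Classical test-tube serial dilution in Youmans' modified Proskauer–Beck liquid medium with 10% bovine serum. Inoculum came from 14-day-old cultures. Compounds were given as DMSO solutions (stock 10 mg/ml), diluted geometrically in medium to 3.1–100 µg/ml, and incubated at 37 °C. MIC is the minimum concentration inhibiting growth relative to a no-compound control.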
# [2] = test system: Staphylococcus epidermidis; experiment: Antibacterial activity against Staphylococcus epidermidis ATCC 35984/RP62A assessed as bacterial growth inhibition measured after 18 hrs by two-fold serial microdilution method; format: functional
# Summary of the method: (§2)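 Two-fold serial broth microdilution in MH II medium following modified CLSI procedures. Compounds were dissolved in DMSO and diluted in medium to at most 1% solvent, tested from 0.03125 to 512 μg/ml. Final inoculum 10^6 CFU/ml. MIC was taken as the lowest concentration with no visible growth after 18 h at 35 °C.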
# [3] = test system: Mycobacterium tuberculosis; experiment: Antitubercular activity against Mycobacterium tuberculosis H37Rv ATCC 25618 assessed as inhibition of microbial growth by classical test tube method; format: functional; summary of the method: as §1
# [4] = test system: Klebsiella pneumoniae; experiment: Antibacterial activity against Klebsiella pneumoniae ATCC 10031 assessed as bacterial growth inhibition measured after 18 hrs by two-fold serial microdilution method; format: functional; summary of the method: as §2
# [5] = test system: Escherichia coli; experiment: Antibacterial activity against Escherichia coli ATCC 25922 assessed as bacterial growth inhibition measured after 18 hrs by two-fold serial microdilution method; format: functional; summary of the method: as §2
# [6] = test system: Staphylococcus aureus; experiment: Antibacterial activity against Staphylococcus aureus NCTC 4163 assessed as bacterial growth inhibition measured after 18 hrs by two-fold serial microdilution method; format: functional; summary of the method: as §2
# [7] = test system: Pseudomonas aeruginosa; experiment: Antibacterial activity against Pseudomonas aeruginosa PAO1 assessed as bacterial growth inhibition measured after 18 hrs by two-fold serial microdilution method; format: functional; summary of the method: as §2
# [8] = test system: Pseudomonas aeruginosa; experiment: Antibacterial activity against Pseudomonas aeruginosa NCTC 6749 assessed as bacterial growth inhibition measured after 18 hrs by two-fold serial microdilution method; format: functional; summary of the method: as §2
# [9] = test system: Proteus vulgaris; experiment: Antibacterial activity against Proteus vulgaris NCTC 4635 assessed as bacterial growth inhibition measured after 18 hrs by two-fold serial microdilution method; format: functional; summary of the method: as §2
# [10] = test system: Staphylococcus epidermidis; experiment: Antibacterial activity against Staphylococcus epidermidis ATCC 1457 assessed as bacterial growth inhibition measured after 18 hrs by two-fold serial microdilution method; format: functional; summary of the method: as §2
# [11] = test system: Staphylococcus epidermidis; experiment: Antibacterial activity against Staphylococcus epidermidis ATCC 12228 assessed as bacterial growth inhibition measured after 18 hrs by two-fold serial microdilution method; format: functional; summary of the method: as §2
# [12] = test system: Staphylococcus aureus; experiment: Antibacterial activity against Staphylococcus aureus ATCC 6538 assessed as bacterial growth inhibition measured after 18 hrs by two-fold serial microdilution method; format: functional; summary of the method: as §2
# [13] = test system: Mycobacterium avium; experiment: Antimycobacterial activity against Mycobacterium avium assessed as inhibition of microbial growth incubated for 1 week by MABA method; format: functional; details: 168 h, time 1 weeks
# Summary of the method: (§3)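 Microplate Alamar Blue assay in Middlebrook 7H9 broth with 10% OADC. Inoculum from fresh LJ culture was adjusted to McFarland 1 and diluted 1:20. DMSO stocks were two-fold serially diluted to final 0.125–512 µg/ml, with growth and sterile controls. Plates ran 1 week at 37 °C, then Alamar blue was added for 24 h. MIC is the lowest concentration preventing the blue-to-pink change.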
# [14] = test system: Mycobacterium scrofulaceum; experiment: Antibacterial activity against Mycobacterium scrofulaceum assessed as inhibition of microbial growth incubated for 1 week by MABA method; format: functional; details: 168 h, time 1 weeks
# Summary of the method: (§4)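 Microplate Alamar Blue assay using two-fold serial microdilution in Middlebrook 7H9 broth with 10% OADC, compounds 0.125–512 µg/ml from DMSO stocks. Inoculum came from fresh LJ culture, was adjusted to McFarland 1 and diluted 1:20. Plates were incubated 1 week at 37 °C, Alamar blue was added and plates were re-incubated 24 h. MIC was the lowest concentration preventing the blue-to-pink change. Each plate carried growth and sterile controls.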
# [15] = test system: Mycobacterium tuberculosis; experiment: Antitubercular activity against Mycobacterium tuberculosis H37Rv ATCC 25618 assessed as inhibition of microbial growth incubated for 1 week by MABA method; format: functional; details: H37Rv ATCC 25618, 168 h, time 1 weeks; summary of the method: as §3
# [16] = test system: Mycolicibacterium fortuitum; experiment: Antibacterial activity against Mycobacterium fortuitum assessed as inhibition of microbial growth incubated for 1 week by MABA method; format: functional; details: 168 h, time 1 weeks; summary of the method: as §4
# [17] = test system: Mycobacterium scrofulaceum; experiment: Potency index, ratio of isoniazid MIC to test compound MIC for antibacterial activity against Mycobacterium scrofulaceum assessed as inhibition of microbial growth incubated for 1 week by MABA method; format: functional; details: time 1 weeks
# [18] = test system: Mycobacterium intracellulare; experiment: Antimycobacterial activity against Mycobacterium intracellulare assessed as inhibition of microbial growth incubated for 1 week by MABA method; format: functional; details: 168 h, time 1 weeks; summary of the method: as §4
# [19] = test system: V79; experiment: Cytotoxicity against Chinese Hamster V79 cells assessed as reduction in cell viability measured after 72 hrs by MTT assay; format: cell-based; details: Cricetulus griseus, V79, 72 h
# Summary of the method: (§5)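 MTT viability assay on cells grown in DMEM with 10% heat-inactivated FBS, penicillin/streptomycin and 20 mM HEPES at 37 °C/5% CO2. Cells were seeded at 1×10^4 per well and allowed to adhere for 24 h, then the medium was refreshed. Compounds were added at 20–140 μM for 72 h at 37 °C, followed by MTT (0.5 mg/mL in serum-free medium) for 4 h. Untreated cells served as control. IC50 is the concentration giving 50% growth inhibition versus control.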
# [20] = test system: Mycobacterium tuberculosis; experiment: Antitubercular activity against Mycobacterium tuberculosis Spec.192 assessed as inhibition of microbial growth incubated for 1 week by MABA method; format: functional; details: Mycobacterium tuberculosis, 192, 168 h; time 1 weeks; summary of the method: as §3
# [21] = test system: Mycobacterium xenopi; experiment: Antibacterial activity against Mycobacterium xenopi assessed as inhibition of microbial growth incubated for 1 week by MABA method; format: functional; details: 168 h, time 1 weeks; summary of the method: as §4
# [22] = test system: HaCaT; experiment: Cytotoxicity against human HaCaT cells assessed as reduction in cell viability at 100 uM measured after 72 hrs by MTT assay; format: cell-based; summary of the method: as §5
# [23] = test system: V79; experiment: Cytotoxicity against Chinese Hamster V79 cells assessed as reduction in cell viability at 100 uM measured after 72 hrs by MTT assay; format: cell-based, Cricetulus griseus; details: v79, 72 h; summary of the method: as §5
# [24] = test system: Mycobacterium kansasii; experiment: Antibacterial activity against Mycobacterium kansasii assessed as inhibition of microbial growth incubated for 1 week by MABA method; format: functional; details: 168 h, time 1 weeks; summary of the method: as §4
# [25] = test system: HaCaT; experiment: Cytotoxicity against human HaCaT cells assessed as reduction in cell viability measured after 72 hrs by MTT assay; format: cell-based; summary of the method: as §5
Structure (SMILES),MIC [1] [µg/mL],MIC [2] [µg/mL],MIC [3] [µg/mL],MIC [4] [µg/mL],MIC [5] [µg/mL],MIC [6] [µg/mL],MIC [7] [µg/mL],MIC [8] [µg/mL],MIC [9] [µg/mL],MIC [10] [µg/mL],MIC [11] [µg/mL],MIC [12] [µg/mL],other results
COc1ccc(NC(S)=Nc2ccc(F)cc2)cc1,100,> 256,50,> 256,> 256,> 256,> 256,> 256,> 256,> 256,> 256,> 256,
COc1ccc(NC(=S)Nc2cccc(Cl)c2)cc1,100,> 256,100,> 256,> 256,> 256,> 256,> 256,> 256,> 256,> 256,> 256,
COc1ccc(Nc2nnnn2-c2cccc(Cl)c2)cc1,,> 256,,> 256,> 256,> 256,> 256,> 256,> 256,> 256,> 256,> 256,MIC [13]: 64 µg/mL; MIC [14]: 2 µg/mL; MIC [15]: 8 µg/mL; MIC [16]: 512 µg/mL; Ratio [17]: 32; MIC [18]: 128 µg/mL; IC50 [19]: 124 µM; MIC [20]: 8 µg/mL; MIC [21]: 512 µg/mL; Activity [22]: Non-Toxic; Activity [23]: Non-Toxic; MIC [24]: 512 µg/mL; IC50 [25]: 103 µM
COc1ccc(-n2nnnc2Nc2cccc(F)c2)cc1,,128,,> 256,> 256,128,> 256,> 256,> 256,256,32,64,MIC [13]: 128 µg/mL; MIC [14]: 16 µg/mL; MIC [15]: 8 µg/mL; MIC [16]: 256 µg/mL; Ratio [17]: 4; MIC [18]: 64 µg/mL; IC50 [19]: 248 µM; MIC [20]: 8 µg/mL; MIC [21]: 512 µg/mL; Activity [22]: Non-Toxic; Activity [23]: Non-Toxic; MIC [24]: 512 µg/mL; IC50 [25]: 127 µM
COc1ccc(NC(=S)Nc2ccc(Cl)cc2)cc1,50,> 256,50,> 256,> 256,> 256,> 256,> 256,> 256,> 256,> 256,> 256,
COc1ccc(NC(=S)Nc2cccc(Br)c2)cc1,50,> 256,50,> 256,> 256,> 256,> 256,> 256,> 256,> 256,> 256,> 256,
COc1ccc(NC(=S)Nc2ccccc2Br)cc1,50,> 256,50,> 256,> 256,> 256,> 256,> 256,> 256,> 256,> 256,> 256,
COc1ccc(NC(=S)Nc2ccc(Br)cc2)cc1,25,> 256,25,> 256,> 256,> 256,> 256,> 256,> 256,> 256,> 256,> 256,
